Measured values reported in ChEMBL document CHEMBL3351949, “Substituted dithiazole piperazine benzamides as novel amyloid beta peptide reducing agents” (Bioorg Med Chem Lett, 2014).
The source made the active and inactive calls. No cut-off for these calls is given here.

What was measured:
[1] = biological target: Amyloid-beta precursor protein (Homo sapiens) (UniProt P05067); assay: Reduction in wild type APP751 (unknown origin) expressed in CHO cells assessed as increase in c-terminal fragments at 50 nM to 10 uM after 48 hrs by immunoblotting method relative to untreated control; assay type: cell-based
Chain of Amyloid-beta precursor protein (Homo sapiens) (P05067 whole entry, the tested form may be a part): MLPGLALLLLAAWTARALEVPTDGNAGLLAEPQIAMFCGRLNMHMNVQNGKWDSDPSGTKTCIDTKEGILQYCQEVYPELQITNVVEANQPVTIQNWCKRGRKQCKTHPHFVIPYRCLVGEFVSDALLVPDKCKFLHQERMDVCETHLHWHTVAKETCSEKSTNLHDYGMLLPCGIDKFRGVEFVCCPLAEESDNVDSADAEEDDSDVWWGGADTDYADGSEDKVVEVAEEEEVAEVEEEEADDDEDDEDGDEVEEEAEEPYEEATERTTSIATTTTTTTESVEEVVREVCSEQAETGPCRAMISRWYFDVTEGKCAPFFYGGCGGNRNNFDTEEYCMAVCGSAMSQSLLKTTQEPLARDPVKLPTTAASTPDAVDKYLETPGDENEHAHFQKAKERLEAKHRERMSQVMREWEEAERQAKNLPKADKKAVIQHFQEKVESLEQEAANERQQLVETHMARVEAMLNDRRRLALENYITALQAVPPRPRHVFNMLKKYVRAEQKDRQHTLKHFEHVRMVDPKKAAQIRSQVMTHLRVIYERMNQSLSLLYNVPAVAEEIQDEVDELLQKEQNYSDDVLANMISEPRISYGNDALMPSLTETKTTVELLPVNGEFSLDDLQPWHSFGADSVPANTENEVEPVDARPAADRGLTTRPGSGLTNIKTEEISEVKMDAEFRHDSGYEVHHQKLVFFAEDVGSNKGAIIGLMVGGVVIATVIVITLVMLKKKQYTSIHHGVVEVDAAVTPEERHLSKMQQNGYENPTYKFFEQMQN
Method in brief: (§1)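 7WD10 CHO cells (APP751wt) treated 48 h versus DMSO controls. Cells lysed in buffer with protease inhibitors. Full-length APP and C-terminal fragments detected with CT15 antibody by SDS-PAGE immunoblot and ECL, quantified by densitometry. n=4; ANOVA with Dunnett's test.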

[2] = biological target: Amyloid-beta precursor protein (Homo sapiens) (UniProt P05067); assay: Reduction in wild type APP751 (unknown origin) expressed in CHO cells assessed as increase in alpha c-terminal fragments at 50 nM to 10 uM after 48 hrs by immunoblotting method relative to untreated control; assay type: cell-based; method in brief: as §1
[3] = biological target: Amyloid-beta precursor protein (Homo sapiens) (UniProt P05067); assay: Reduction in wild type APP751 (unknown origin) expressed in CHO cells assessed as increase in secreted APPalpha at 50 nM to 10 uM after 48 hrs by immunoblotting method; assay type: cell-based; parameters: scale not given: the % may be the effect or the level left
Method in brief: (§2)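 48 h treatment of APP751wt-expressing CHO (7WD10) cells, DMSO control. Conditioned medium immunoblotted for sAPPα (6E10), sAPPβ (anti-sAPPβ-wt rabbit IgG) and total sAPP (63G). Detection by ECL, densitometric quantification.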

CHO [4] = assay: Toxicity against CHO cells assessed as induction of cell death at 10 uM by LDH release assay; assay type: cell-based, Cricetulus griseus; details: chinese hamster
Method in brief: (§3)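 Cytotoxicity in CHO cells measured by lactate dehydrogenase release and by MTT reduction. n=4 per group; ANOVA followed by Dunnett's post-hoc test.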

[5] = biological target: Amyloid-beta precursor protein (Homo sapiens) (UniProt P05067); assay: Reduction in wild type APP751 (unknown origin) expressed in CHO cells at 500 nM after 48 hrs by immunoblotting method relative to untreated control; assay type: cell-based
Method in brief: (§4)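 CHO cells stably expressing APP751wt (7WD10) treated 48 h, duplicate wells, DMSO as control. Conditioned medium centrifuged and immunoprecipitated overnight with Ab9 (Aβ 1–16). Aβ detected by SDS-PAGE immunoblot with 6E10/82E1 and ECL, signals quantified by densitometry. Dose-response n=4; ANOVA with Dunnett's post-hoc test.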

[6] = biological target: Amyloid-beta precursor protein (Homo sapiens) (UniProt P05067); assay: Reduction in wild type APP751 (unknown origin) expressed in CHO cells at 100 nM after 48 hrs by immunoblotting method relative to untreated control; assay type: cell-based; method in brief: as §4
[7] = biological target: Amyloid-beta precursor protein (Homo sapiens) (UniProt P05067); assay: Reduction in wild type APP751 (unknown origin) expressed in CHO cells at 50 nM after 48 hrs by immunoblotting method relative to untreated control; assay type: cell-based; method in brief: as §4
[8] = biological target: Amyloid-beta precursor protein (Homo sapiens) (UniProt P05067); assay: Reduction in wild type APP751 (unknown origin) expressed in CHO cells at 1 uM after 48 hrs by immunoblotting method relative to untreated control; assay type: cell-based; method in brief: as §4
N2a = assay: Reduction in […] APP695 Sweden mutant (unknown origin) expressed in N2a cells by immunoblotting method; assay type: cell-based; details: Homo sapiens
Method in brief: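 Neuro-2a cells stably expressing APP695swe treated at 1.0 μM. Aβ immunoprecipitated from conditioned medium with Ab9 antibody (Aβ 1–16) and detected by immunoblot with 6E10/82E1 mixture.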

[9] = Half life in brain of APP/PS1 double transgenic APdeltaE9 mouse 4 mg/kg, iv; assay type: ADME, organism-based; parameters: dose 4 mg/kg, route intravenous
[10] = biological target: Amyloid-beta precursor protein (Homo sapiens) (UniProt P05067); assay: Reduction in wild type APP751 (unknown origin) expressed in CHO cells at 10 uM after 48 hrs by immunoblotting method relative to untreated control; assay type: cell-based; method in brief: as §4
[11] = biological target: Amyloid-beta precursor protein (Homo sapiens) (UniProt P05067); assay: Reduction in wild type APP751 (unknown origin) expressed in CHO cells assessed as increase in secreted APPalpha at 50 nM to 10 uM after 48 hrs by immunoblotting method relative to untreated control; assay type: cell-based; method in brief: as §2
[12] = biological target: Amyloid-beta precursor protein (Homo sapiens) (UniProt P05067); assay: Reduction in wild type APP751 (unknown origin) expressed in CHO cells assessed as increase in secreted APPbeta at 50 nM to 10 uM after 48 hrs by immunoblotting method relative to untreated control; assay type: cell-based; method in brief: as §2
CHO [13] = assay: Toxicity against CHO cells assessed as induction of cell death up to 1 uM by MTT assay; assay type: cell-based, Cricetulus griseus; details: chinese hamster; method in brief: as §3
[14] = biological target: Amyloid-beta precursor protein (Homo sapiens) (UniProt P05067); assay: Reduction in wild type APP751 (unknown origin) expressed in CHO cells assessed as increase in alpha c-terminal fragments at 50 nM to 10 uM after 48 hrs by immunoblotting method; assay type: cell-based; parameters: scale not given: the % may be the effect or the level left; method in brief: as §1
[15] = biological target: Amyloid-beta precursor protein (Homo sapiens) (UniProt P05067); assay: Reduction in wild type APP751 (unknown origin) expressed in CHO cells at 1 uM after 48 hrs by immunoblotting method; assay type: cell-based; method in brief: as §4
Mus musculus = assay: Reduction in amyloid plaque numbers in APP/PS1 double transgenic APdeltaE9 mouse 0.5 mg/kg, ip dosed daily for 60 days starting from 4 to 6 months of age; assay type: functional; details: 1440 h, route intraperitoneal
Method in brief: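 APP/PS1 double transgenic (APΔE9) mice dosed i.p. daily, 0.5 mg/kg body wt., from 4- to 6-months of age for 60 days. Amyloid plaque numbers counted in brain sections (cortex and hippocampus) versus vehicle-treated mice.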

[16] = Drug level in brain of APP/PS1 double transgenic APdeltaE9 mouse 4 mg/kg, iv measured after 10 mins; assay type: ADME, organism-based; parameters: dose 4 mg/kg, route intravenous; details: read-out: Drug uptake
Method in brief: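 Mice given 4 mg/kg by intravenous injection; compound level measured in brain over time after dosing (about 10–20 min window).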

CHO [17] = assay: Toxicity against CHO cells assessed as induction of cell death up to 1 uM by LDH release assay; assay type: cell-based, Cricetulus griseus; details: chinese hamster; method in brief: as §3
[18] = biological target: Amyloid-beta precursor protein (Homo sapiens) (UniProt P05067); assay: Reduction in wild type APP751 (unknown origin) expressed in CHO cells assessed as increase in beta c-terminal fragments at 50 nM to 10 uM after 48 hrs by immunoblotting method; assay type: cell-based; method in brief: as §1
CHO [19] = assay: Toxicity against CHO cells assessed as induction of cell death at 10 uM by MTT assay; assay type: cell-based, Cricetulus griseus; details: chinese hamster; method in brief: as §3
[20] = biological target: Amyloid-beta precursor protein (Homo sapiens) (UniProt P05067); assay: Reduction in wild type APP751 (unknown origin) expressed in CHO cells assessed as increase in full length APP level at 50 nM to 10 uM after 48 hrs by immunoblotting method; assay type: cell-based; method in brief: as §1

inhibition [1]: Dose-dependent effect | inhibition [2]: Dose-dependent effect | Activity [3]: 40% | inhibition [5]: 31% | inhibition [6]: 20% | inhibition [7]: 21% | inhibition [8]: 54% | half-life [9]: 6.7 min | inhibition [10]: 63% | inhibition [11]: Dose-dependent effect | inhibition [12]: inactive | Activity [14]: 80% | inhibition [15]: Active | concentration at 10 min [16]: 40 ng/mL | inhibition [18]: inactive | inhibition [20]: Dose-dependent effect
Compound: NC(=O)c1ccc(N2CCN(c3nc(-c4cccc(O)c4)cs3)CC2)c(Nc2nc(-c3cccc(O)c3)cs2)c1
Activity (CHO [4]): Toxic | inhibition (N2a): Active | Activity (CHO [13]): Non-toxic | inhibition in vivo at 0.5 mg/kg (Mus musculus): 39% | Activity (CHO [17]): Non-toxic | Activity (CHO [19]): Toxic
